This passage reports Ki and Ratio Ki results from ChEMBL document CHEMBL2157986, “The multiobjective based design, synthesis and evaluation of the arylsulfonamide/amide derivatives of aryloxyethyl- and arylthioethyl- piperidines and pyrrolidines as a novel class of potent 5-HT₇ receptor antagonists” (Eur J Med Chem, 2012).

Assay [1] concerns the target 5-hydroxytryptamine receptor 7 (Homo sapiens, UniProt P34969). Description: Displacement of [3H]-5-CT from human 5-HT7b receptor expressed in HEK293 cells after 1 hr. The class given is cell-based. On the technique in general: In a radioligand displacement assay an active substance lowers the binding of a labelled ligand.
For the next assay, the target named is D(2) dopamine receptor (Homo sapiens, UniProt P14416). Description: Binding affinity to human dopamine D2L receptor expressed in HEK293 cells after 1 hr. The class given is cell-based.
The species named for another assay is Homo sapiens. Description: Selectivity ratio of Ki for human 5-HT1A receptor to Ki for human 5-HT7b receptor.
For assay [2], the target named is 5-hydroxytryptamine receptor 6 (Homo sapiens, UniProt P50406). Kind of assay: Displacement of [3H]-LSD from human 5-HT6 receptor expressed in HEK293 cells after 1 hr. The assay is classed as cell-based.
Assay [3] concerns the target T1, 5-hydroxytryptamine receptor 1A (Homo sapiens, UniProt P08908).
T1 sequence (P08908 whole entry): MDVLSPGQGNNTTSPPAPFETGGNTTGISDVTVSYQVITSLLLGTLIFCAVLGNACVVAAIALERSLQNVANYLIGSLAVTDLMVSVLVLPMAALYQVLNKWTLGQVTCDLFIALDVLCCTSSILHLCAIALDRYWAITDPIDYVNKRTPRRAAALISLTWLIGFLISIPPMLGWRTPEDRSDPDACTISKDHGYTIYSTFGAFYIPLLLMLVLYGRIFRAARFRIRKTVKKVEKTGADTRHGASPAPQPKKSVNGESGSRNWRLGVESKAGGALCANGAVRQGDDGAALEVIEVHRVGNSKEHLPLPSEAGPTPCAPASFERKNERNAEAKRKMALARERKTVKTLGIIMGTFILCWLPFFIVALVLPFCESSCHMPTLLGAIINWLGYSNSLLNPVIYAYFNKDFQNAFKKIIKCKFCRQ
Description: Displacement of [3H]-8-OH-DPAT from human 5-HT1A receptor expressed in HEK293 cells after 1 hr. The assay is classed as cell-based. An outline of the steps: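 Membranes from stably transfected HEK293 cells (human 5-HT1A), homogenized in 50 mM Tris–HCl, 0.1 mM EDTA, 4 mM MgCl2, 10 µM pargyline, 0.1% ascorbate; incubated 1 h at room temperature, then rapid filtration and radioactivity counting. Nonspecific binding with 10 µM 5-HT.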

Bounds are passed on as bounds.

Chain of 5-hydroxytryptamine receptor 7 (P34969 whole entry): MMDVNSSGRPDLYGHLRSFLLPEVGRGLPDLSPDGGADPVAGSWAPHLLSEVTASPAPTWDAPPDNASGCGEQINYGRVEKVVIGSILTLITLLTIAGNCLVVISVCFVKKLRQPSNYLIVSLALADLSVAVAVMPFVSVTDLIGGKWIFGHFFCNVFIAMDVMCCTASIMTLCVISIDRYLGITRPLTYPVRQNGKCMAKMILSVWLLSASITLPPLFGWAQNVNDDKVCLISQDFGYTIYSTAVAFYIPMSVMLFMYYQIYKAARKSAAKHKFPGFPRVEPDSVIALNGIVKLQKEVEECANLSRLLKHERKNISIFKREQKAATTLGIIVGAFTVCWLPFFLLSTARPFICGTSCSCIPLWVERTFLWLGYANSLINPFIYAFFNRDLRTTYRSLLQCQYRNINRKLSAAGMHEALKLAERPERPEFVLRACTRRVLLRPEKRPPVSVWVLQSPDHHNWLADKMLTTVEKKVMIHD
Chain of D(2) dopamine receptor (P14416 whole entry): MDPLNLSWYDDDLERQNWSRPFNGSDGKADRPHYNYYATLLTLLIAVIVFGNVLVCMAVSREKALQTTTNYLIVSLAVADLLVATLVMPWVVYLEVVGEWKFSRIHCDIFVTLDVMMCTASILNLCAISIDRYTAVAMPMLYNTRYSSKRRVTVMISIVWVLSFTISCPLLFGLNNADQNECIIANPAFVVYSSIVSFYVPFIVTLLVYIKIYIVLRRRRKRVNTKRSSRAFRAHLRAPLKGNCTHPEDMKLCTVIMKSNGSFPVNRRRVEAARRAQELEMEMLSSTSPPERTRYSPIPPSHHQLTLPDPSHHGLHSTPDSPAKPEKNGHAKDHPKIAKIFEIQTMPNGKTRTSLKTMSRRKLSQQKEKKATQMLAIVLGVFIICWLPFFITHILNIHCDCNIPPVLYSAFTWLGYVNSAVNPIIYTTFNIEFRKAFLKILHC
Chain of 5-hydroxytryptamine receptor 6 (P50406 whole entry): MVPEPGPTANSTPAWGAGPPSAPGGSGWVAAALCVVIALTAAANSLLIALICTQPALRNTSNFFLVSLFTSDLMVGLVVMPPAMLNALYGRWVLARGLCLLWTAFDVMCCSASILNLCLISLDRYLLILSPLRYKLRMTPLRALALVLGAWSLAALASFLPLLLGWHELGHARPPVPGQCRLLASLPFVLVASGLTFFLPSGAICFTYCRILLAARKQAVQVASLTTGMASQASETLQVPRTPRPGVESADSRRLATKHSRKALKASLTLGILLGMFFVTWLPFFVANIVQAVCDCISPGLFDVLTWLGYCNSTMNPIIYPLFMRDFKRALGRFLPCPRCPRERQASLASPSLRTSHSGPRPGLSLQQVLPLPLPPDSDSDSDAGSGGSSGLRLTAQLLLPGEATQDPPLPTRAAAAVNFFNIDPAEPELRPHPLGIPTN

The Ki is a dissociation constant, usually derived from enzyme kinetics or from competition with a known ligand. Read a low Ki as tighter binding. Turning to `CCOc1ccccc1C(=O)NC1CCN(CCOc2cccc(F)c2)CC1`, the Ki came out at 2380 nM in assay [1], 76 nM on D(2) dopamine receptor, 3780 nM in assay [2] and 456 nM in assay [3]. In the assay listed under Homo sapiens, the Ratio Ki is under 1.

`O=S(=O)(NC1CCN(CCOc2ccccc2)CC1)c1cccs1`: the Ki amounted to 155 nM in assay [1], 84 nM at D(2) dopamine receptor, 862 nM in assay [2] and 237 nM in assay [3]. Moreover, the Ratio Ki in the assay filed under Homo sapiens was determined as 2.

As to `CSc1ccccc1OCCN1CCC(NS(=O)(=O)c2ccc(F)cc2)C1` (stereo not drawn), the Ki in assay [1] was determined as 11 nM; at D(2) dopamine receptor, 41 nM; in assay [2], 357 nM; in assay [3], 10 nM. Also, the Ratio Ki in the assay filed under Homo sapiens is 1.

For the compound `O=S(=O)(N[C@H]1CCN(CCOc2ccccc2-c2ccccc2)C1)c1ccc(F)cc1`, the Ki in assay [1] was found to be 10 nM; at D(2) dopamine receptor, 10 nM; in assay [2], 271 nM; in assay [3], 32 nM. Moreover, the Ratio Ki in the assay filed under Homo sapiens was 3.

As for `CC(C)c1ccccc1OCCN1CCC(NC(=O)c2ccc3ccccc3n2)C1` (stereo not drawn), the Ki in assay [1] stood at 178 nM; on D(2) dopamine receptor, 79 nM; in assay [2], 1760 nM; in assay [3], 30 nM. In addition, the Ratio Ki in the assay filed under Homo sapiens is under 1.

For `O=S(=O)(N[C@@H]1CCN(CCOc2ccccc2-c2ccccc2)C1)c1ccc(F)cc1`, the Ki was found to be 2 nM in assay [1], 16 nM on D(2) dopamine receptor, 102 nM in assay [2] and 22 nM in assay [3]. The Ratio Ki in the assay listed under Homo sapiens came out at 11.

Take `CC(C)c1ccccc1OCCN1CCC(NS(=O)(=O)c2cccc3cccnc23)C1` (stereo not drawn): the Ki in assay [1] amounted to 10 nM; on D(2) dopamine receptor it was 10 nM; in assay [2] it was 504 nM; in assay [3] it was 23 nM. The Ratio Ki in the assay filed under Homo sapiens is 2.

With `O=S(=O)(N[C@H]1CCN(CCOc2ccccc2-c2ccccc2)C1)c1ccc(Cl)s1`, the Ki at D(2) dopamine receptor is 8 nM; in assay [2], 551 nM; in assay [3], 147 nM.

In the case of `CSc1ccccc1OCCN1CCC(CNS(=O)(=O)c2cccc(Cl)c2)CC1`, the Ki in assay [1] turned out to be 78 nM; at D(2) dopamine receptor it was 50 nM; in assay [2] it was 147 nM; in assay [3] it was 18 nM. The Ratio Ki in the assay listed under Homo sapiens was under 1.

Turning to `O=S(=O)(NC1CCN(CCOc2cccc(F)c2)C1)c1ccc(F)c(F)c1` (stereo not drawn), the Ki was 293 nM in assay [1], 523 nM on D(2) dopamine receptor, 951 nM in assay [2] and 230 nM in assay [3]. For the same compound, the Ratio Ki in the assay listed under Homo sapiens was under 1.

`CC(C)c1ccccc1OCCN1CC[C@@H](NS(=O)(=O)c2ccc(Cl)s2)C1`: the inhibition constant (Ki) came out at 20 nM at D(2) dopamine receptor, 200 nM in assay [2] and 49 nM in assay [3].

For the compound `O=S(=O)(NC1CCN(CCOc2cccc(Cl)c2Cl)C1)c1ccc(Cl)s1` (stereo not drawn), the Ki at D(2) dopamine receptor stood at 67 nM; in assay [2], 91 nM; in assay [3], 28 nM.

`O=S(=O)(NC1CCN(CCOc2ccccc2-c2ccccc2)C1)c1ccc(F)c(F)c1` (stereo not drawn): the Ki in assay [1] worked out at 7 nM; at D(2) dopamine receptor, 24 nM; in assay [2], 327 nM; in assay [3] it was 92 nM. The Ratio Ki in the assay listed under Homo sapiens amounted to 13.

Turning to `O=S(=O)(N[C@@H]1CCN(CCOc2ccccc2-c2ccccc2)C1)c1ccc(Cl)s1`, the Ki came to 39 nM at D(2) dopamine receptor, 202 nM in assay [2] and 75 nM in assay [3].

For the compound `O=S(=O)(NC1CCN(CCOc2ccccc2)C1)c1ccc(Cl)s1` (stereo not drawn), the Ki on D(2) dopamine receptor was 318 nM; in assay [2] it was 957 nM; in assay [3], 65 nM.

On to `O=S(=O)(NC1CCN(CCOc2ccccc2)C1)c1ccc(F)cc1` (stereo not drawn), for which the Ki in assay [1] is 9 nM; at D(2) dopamine receptor, 11 nM; in assay [2], 248 nM; in assay [3], 9 nM. Also, in the assay listed under Homo sapiens, the Ratio Ki turned out to be 1.

In the case of `O=S(=O)(NC1CCN(CCOc2cccc3c2CCCC3)C1)c1cccs1` (stereo not drawn), the Ki in assay [1] came out at 27 nM; at D(2) dopamine receptor it was 72 nM; in assay [2] it was 102 nM; in assay [3] it was 13 nM. The Ratio Ki in the assay listed under Homo sapiens is under 1.

Consider `O=S(=O)(NC1CCN(CCOc2cc(Cl)ccc2Cl)C1)c1ccc(Cl)s1` (stereo not drawn), for which the Ki is 78 nM on D(2) dopamine receptor, 225 nM in assay [2] and 717 nM in assay [3].

Regarding `O=S(=O)(NCC1CCN(CCOc2cccc(F)c2)CC1)c1ccc(F)cc1`, the Ki in assay [1] amounted to 1360 nM; on D(2) dopamine receptor, 839 nM; in assay [2], 2120 nM; in assay [3], 903 nM. The Ratio Ki in the assay filed under Homo sapiens was under 1.

`O=S(=O)(NC1CCN(CCOc2ccccc2-c2ccccc2)CC1)c1ccc(F)c(F)c1`: the Ki in assay [1] was 7 nM; on D(2) dopamine receptor, 63 nM; in assay [2], 199 nM; in assay [3], 313 nM. Further, the Ratio Ki in the assay listed under Homo sapiens worked out at 45.

As to `CC(C)c1ccccc1OCCN1CC[C@H](NS(=O)(=O)c2ccc(Cl)s2)C1`, the Ki on D(2) dopamine receptor came to 25 nM; in assay [2] it was 537 nM; in assay [3], 89 nM.

For the compound `CC(C)c1ccccc1OCCN1CCC(CNS(=O)(=O)c2cccc(Cl)c2)CC1`, the Ki in assay [1] amounted to 46 nM; on D(2) dopamine receptor it was 66 nM; in assay [2], 177 nM; in assay [3] it was 104 nM. In the assay listed under Homo sapiens, the Ratio Ki was 2.

As to `O=S(=O)(NC1CCN(CCOc2cccc3c2CCCC3)C1)c1ccc(F)cc1` (stereo not drawn), the Ki in assay [1] was 16 nM; on D(2) dopamine receptor it was 72 nM; in assay [2], 96 nM; in assay [3] it was 22 nM. Besides, in the assay listed under Homo sapiens, the Ratio Ki came out at 1.

Regarding `CC(C)c1ccccc1OCCN1CCC(NS(=O)(=O)c2cccc(Cl)c2)C1` (stereo not drawn), the Ki in assay [1] stood at 4 nM; on D(2) dopamine receptor it was 25 nM; in assay [2], 245 nM; in assay [3] it was 31 nM. Moreover, the Ratio Ki in the assay filed under Homo sapiens came out at 8.

On to `O=C(NC1CCN(CCOc2ccccc2-c2ccccc2)C1)c1ccc2ccccc2n1` (stereo not drawn), for which the Ki came to 41 nM in assay [1], 24 nM on D(2) dopamine receptor, 1340 nM in assay [2] and 45 nM in assay [3]. The Ratio Ki in the assay listed under Homo sapiens was determined as 1.

Turning to `O=S(=O)(NCC1CCN(CCOc2cccc(F)c2)CC1)c1cccs1`, the Ki in assay [1] turned out to be 2220 nM; on D(2) dopamine receptor it was 1060 nM; in assay [2], 2760 nM; in assay [3], 841 nM. For the same compound, the Ratio Ki in the assay filed under Homo sapiens was under 1.

As to `O=S(=O)(NCC1CCN(CCOc2ccccc2-c2ccccc2)CC1)c1ccc(Cl)s1`, the Ki in assay [1] worked out at 20 nM; at D(2) dopamine receptor it was 32 nM; in assay [2] it was 410 nM; in assay [3], 101 nM. The Ratio Ki in the assay filed under Homo sapiens was found to be 5.

As for `O=S(=O)(NC1CCN(CCOc2ccccc2-c2ccccc2)C1)c1cc(F)ccc1F` (stereo not drawn), the Ki in assay [1] stood at 9 nM; on D(2) dopamine receptor, 18 nM; in assay [2], 515 nM; in assay [3], 81 nM. In addition, the Ratio Ki in the assay listed under Homo sapiens was 9.

As to `O=S(=O)(NCC1CCN(CCOc2ccccc2-c2ccccc2)CC1)c1ccc(F)cc1`, the Ki worked out at 13 nM in assay [1], 46 nM on D(2) dopamine receptor, 315 nM in assay [2] and 290 nM in assay [3]. Further, the Ratio Ki in the assay filed under Homo sapiens is 22.

In the case of `O=S(=O)(c1ccc2cc[nH]c2c1)N1CCC[C@@H]1CCN1CCC(Oc2ccc(Cl)cc2)CC1`, the Ki in assay [1] was 3.2 nM; in assay [3], 250 nM.
